Where only a bound is given, the exact number is not on record here.

A short description of data set [1]: Metabolite analysis in plasma and brain tissue after tracer injection. In kind it is in vivo. Particulars: Wistar rats, mean ± SD; for parent tracer, brain: brain tissue. An outline of the steps: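 Male Wistar rats (230–291 g) got radiotracer (28 ± 4 or 43 ± 24 MBq, depending on tracer) by tail vein under isoflurane and stayed conscious until sacrifice at 5, 15 or 60 min (n = 3). Heparinised plasma was run on a tC18 cartridge: the water wash was the polar metabolite fraction and the methanol eluate the nonpolar parent fraction, analysed by HPLC. Half-brains were homogenised in cold H2O/MeCN (1:1), centrifuged, and supernatants run on HPLC.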

In another data set the test system is BCRP. The experiment in a line: PET imaging in Bcrp1. Type of data set: in vivo. Particulars: Bcrp1(-/-) mice, PET image-derived brain and blood curves. An outline of the steps: (§1)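 Male FVB-background wild-type, Mdr1a/b(−/−) and Bcrp1(−/−) mice (28.3–39.7 g) were isoflurane-anaesthetised with jugular cannulas. They got 3.6–3.8 MBq radiotracer and 60 min dynamic PET in groups of 4–6, mostly on HRRT. One tracer's Mdr1a/b(−/−) vs WT study used nanoPET/CT and PET/MR. Ellipsoid ROIs gave brain TACs (SUV) and left-ventricle blood curves. Brain-to-blood AUC ratios were calculated from the AUCs.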

Data set [2] in a line: Biodistribution in selected organs. In kind it is in vivo. Particulars: Wistar rats, 5, 15, 60 min after injection. An outline of the steps: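 Male Wistar rats (218–244 g) got 50 ± 2 MBq radiotracer i.v. by tail vein under isoflurane (2% in O2). They stayed conscious until sacrifice, except the 5 min group. Rats were killed under isoflurane at 5, 15 or 60 min (n = 3). Heart-puncture blood, heart, lungs, liver, kidneys, bone, cerebral cortex, cerebellum and remaining brain were weighed and gamma-counted. Results were expressed as %ID/g.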

Data set [3] has as its system P-gp. Kind of data set: P-gp blocking study with tariquidar, PET whole brain uptake. In kind it is in vivo. Particulars: Wistar rats; for increase in brain uptake after tariquidar vs baseline scans: tariquidar 15 mg/kg i.v. 30 min before tracer, PET whole brain.
Data set [4] deals with P-gp. The experiment in a line: PET imaging in Mdr1a/b. Particulars: for brain-to-blood AUC ratios: PET image-derived brain and blood curves. Type of data set: in vivo, mice. The essentials: as §1
Another data set in a line: PET imaging in wild-type. Type of data set: in vivo. Particulars: WT mice, PET image-derived brain and blood curves. An outline of the steps:
as §1

Regarding `COc1ccc([C@@](C#N)(CCCNCCc2ccc(OCC[18F])c(OC)c2)C(C)C)cc1OC` [[^18F]2, (R)-2-(3,4-Dimethoxyphenyl)-5-((4-(2-[^18F]fluoroethoxy)-3-methoxyphenethyl)amino)-2-isopropylpentanenitrile], the results for the “parent tracer, brain” value in data set [1] (5 min after injection), in data set [1] (15 min after injection) and in data set [1] (60 min after injection) were 26 ± 6 Percentage of total radioactivity, 17 ± 7 Percentage of total radioactivity and 6 ± 1 Percentage of total radioactivity, respectively. For the same molecule, the entries for the “parent tracer, plasma” value in data set [1] (5 min after injection), in data set [1] (15 min after injection) and in data set [1] (60 min after injection) were 20 ± 3 Percentage of total radioactivity, 8 ± 3 Percentage of total radioactivity and 4 ± 1 Percentage of total radioactivity, respectively. The “brain-to-blood AUC ratios” value worked out at 0.20 ± 0.02 with BCRP, 0.75 ± 0.14 in the data set with P-gp [4] (Mdr1a/b(-/-) mice) and 0.18 ± 0.04 in the data set “PET imaging in wild-type”. Also, the “bone uptake (defluorination)” value in data set [2] was “low bone uptake”. Besides, in the data set on P-gp [3], the “increase in brain uptake after tariquidar vs baseline scans” value was 2.4 fold. For the same molecule, in the data set on P-gp [4] (Mdr1a/b(-/-) mice, at the end of the scan (60 min)), the “SUV plateau of brain uptake” value is listed as “about 0.9 SUV”. Besides, the “higher brain uptake in Mdr1a/b(-/-) mice than in wild-type mice” value in the data set on P-gp [4] (maximum level over 60 min scan, PET whole brain) is no more than 6.4 fold.

On to `COc1ccc(CCN(CC[18F])CCC[C@](C#N)(c2ccc(OC)c(OC)c2)C(C)C)cc1OC` [[^18F]1, (R)-5-((3,4-Dimethoxyphenethyl)(2-[^18F]fluoroethyl)amino)-2-(3,4-dimethoxyphenyl)-2-isopropylpentanenitrile], for which, in data set [1] (15 min after injection), the “parent tracer, brain” value is given as 14 ± 2 Percentage of total radioactivity. The “parent tracer, plasma” value in data set [1] (15 min after injection) is recorded as 19 ± 2 Percentage of total radioactivity; in data set [1] (60 min after injection), 3 ± 1 Percentage of total radioactivity. Moreover, the results for the “brain-to-blood AUC ratios” value in the data set with BCRP, in the data set with P-gp [4] (Mdr1a/b(-/-) mice) and in the data set “PET imaging in wild-type” were 0.88 ± 0.06, 0.98 ± 0.07 and 0.52 ± 0.05, respectively. Also, in data set [2], the “bone uptake (defluorination)” value is “bone uptake was low and did not increase over time”. In data set [2], the brain uptake entry was “low brain uptake”. Further, in the data set with P-gp [3] (PET whole brain time-activity curve, tariquidar blocking study), the “time of highest brain uptake” value is reported as 5 min. Moreover, the “increase in brain uptake after tariquidar vs baseline scans” value in the data set on P-gp [3] is 3.6 fold. Moreover, in the data set on P-gp [4] (during the first 10 min, PET whole brain), the “higher brain uptake in Mdr1a/b(-/-) mice compared with wild-type mice” value stood at 1.4 fold.

Source of the values: paper PMC5609126 (ACS Chemical Neuroscience, 2017).
